{"source": "ChEMBL document CHEMBL5136969", "about": "“A niclosamide-tobramycin hybrid adjuvant potentiates cefiderocol against P. aeruginosa” (2021)", "key": {"Enterobacter cloacae": {"system": "Enterobacter cloacae", "assay": "Antibacterial activity against Enterobacter cloacae 121187 assessed as reduction in bacterial growth after 18 hrs by microbroth dilution method", "assay_type": "functional", "summary_of_the_method": "(§1)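 CLSI microbroth dilution in MHB. Overnight cultures were adjusted to 0.5 McFarland in saline, diluted 1:50, and inoculated at about 5 × 10^5 CFU/mL. Agents were 2-fold serially diluted and incubated 18 h at 37 °C. MIC is the lowest concentration without visible turbidity, confirmed by absorbance at 590 nm. Medium with and without cells served as controls.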"}, "Klebsiella pneumoniae [1]": {"system": "Klebsiella pneumoniae", "assay": "Antibacterial activity against Klebsiella pneumoniae KP116381 assessed as potentiation of cefiderocol antibacterial activity by measuring FIC after 18 hrs by microbroth dilution method", "assay_type": "functional", "summary_of_the_method": "(§2)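 Checkerboard in MHB. Cefiderocol was 2-fold serially diluted along one axis and the adjuvant along the other. Inoculum was prepared from 0.5 McFarland saline suspensions diluted 1:50 in MHB, giving about 5 × 10^5 CFU/mL final. Plates ran 18 h at 37 °C, with turbidity confirmed at 590 nm. FIC = combination MIC ÷ MIC alone for each agent, and FIC index = sum of both. Interpretation: ≤0.5 synergy, >0.5–4 additive, >4 antagonism.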"}, "Klebsiella pneumoniae [2]": {"system": "Klebsiella pneumoniae", "assay": "Antibacterial activity against Klebsiella pneumoniae KP113254 assessed as reduction in bacterial growth after 18 hrs by microbroth dilution method", "assay_type": "functional", "summary_of_the_method": "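CLSI broth microdilution. Overnight cultures were adjusted in saline to 0.5 McFarland, diluted 1:50 in Mueller-Hinton broth (MHB), and inoculated at about 5 × 10^5 CFU/mL. Agents were 2-fold serially diluted in MHB, mixed 1:1 with inoculum, and held at 37 °C for 18 h. MIC was the lowest concentration with no visible turbidity, confirmed at 590 nm.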"}, "Escherichia coli [3]": {"system": "Escherichia coli", "assay": "Potentiation of cotrimoxazole-induced antibiotic activity against Escherichia coli ATCC 25922 assessed as MIC fold reduction at 8 ug/ml after 18 hrs by microbroth dilution method", "assay_type": "functional", "conditions": "dose 8 µg/ml", "summary_of_the_method": "(§3)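 Adjuvant held at a fixed 8 μg/mL while the antibiotic was 2-fold serially diluted in Mueller-Hinton broth (MHB), per CLSI microbroth dilution. Overnight cultures were adjusted in saline to 0.5 McFarland, then diluted 1:50 in MHB to about 5 × 10^5 CFU/mL final, and incubated 18 h at 37 °C. MIC was the lowest concentration with no visible turbidity, confirmed at 590 nm. Fold potentiation = MIC alone / MIC with adjuvant.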"}, "Acinetobacter baumannii [4]": {"system": "Acinetobacter baumannii", "assay": "Antibacterial activity against Acinetobacter baumannii AB92247 assessed as reduction in bacterial growth after 18 hrs in presence of cefiderocol by microbroth dilution method", "assay_type": "functional", "summary_of_the_method": "(§4)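 Checkerboard in Mueller-Hinton broth: cefiderocol 2-fold diluted on one axis, adjuvant 2-fold on the other. Overnight cultures were adjusted to 0.5 McFarland in saline, diluted 1:50 in MHB, and inoculated at about 5 × 10^5 CFU/mL. Incubation was 18 h at 37 °C. Turbidity was read visually and confirmed at 590 nm. FIC index = FIC of antibiotic + FIC of adjuvant; ≤0.5 synergy, >4 antagonism.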"}, "Escherichia coli [5]": {"system": "Escherichia coli", "assay": "Antibacterial activity against Escherichia coli ATCC 25922 assessed as reduction in bacterial growth after 18 hrs by microbroth dilution method", "assay_type": "functional", "summary_of_the_method": "as §1"}, "Acinetobacter baumannii [6]": {"system": "Acinetobacter baumannii", "assay": "Antibacterial activity against Acinetobacter baumannii ATCC 17978 assessed as reduction in bacterial growth after 18 hrs in presence of cefiderocol by microbroth dilution method", "assay_type": "functional", "summary_of_the_method": "as §4"}, "Escherichia coli [7]": {"system": "Escherichia coli", "assay": "Potentiation of erythromycin-induced antibiotic activity against Escherichia coli ATCC 25922 assessed as MIC fold reduction at 8 ug/ml after 18 hrs by microbroth dilution method", "assay_type": "functional", "conditions": "dose 8 µg/ml", "summary_of_the_method": "as §3"}, "Klebsiella pneumoniae [8]": {"system": "Klebsiella pneumoniae", "assay": "Antibacterial activity against Klebsiella pneumoniae KP113250 assessed as reduction in bacterial growth after 18 hrs in presence of cefiderocol by microbroth dilution method", "assay_type": "functional", "summary_of_the_method": "as §4"}, "Escherichia coli [9]": {"system": "Escherichia coli", "assay": "Potentiation of novobiocin-induced antibiotic activity against Escherichia coli ATCC 25922 assessed as MIC fold reduction at 8 ug/ml after 18 hrs by microbroth dilution method", "assay_type": "functional", "conditions": "dose 8 µg/ml"}, "Acinetobacter baumannii [10]": {"system": "Acinetobacter baumannii", "assay": "Potentiation of doxycycline-induced antibiotic activity against Acinetobacter baumannii ATCC 17978 assessed as MIC fold reduction at 8 ug/ml after 18 hrs by microbroth dilution method", "assay_type": "functional", "conditions": "dose 8 µg/ml", "summary_of_the_method": "as §3"}, "Pseudomonas aeruginosa [11]": {"system": "Pseudomonas aeruginosa", "assay": "Potentiation of antibiotic activity against Pseudomonas aeruginosa PA259 assessed as MIC fold reduction in ID-CAMHB condition at 8 ug/ml after 18 hrs by microbroth dilution method", "conditions": "dose 8.0 µg/ml"}, "Pseudomonas aeruginosa [12]": {"system": "Pseudomonas aeruginosa", "assay": "Potentiation of cefiderocol-induced antibiotic activity against MDR clinical isolate Pseudomonas aeruginosa PA260 assessed as MIC fold reduction at 8 ug/ml after 18 hrs by microbroth dilution method", "assay_type": "functional, organism-based", "conditions": "dose 8.0 µg/ml", "summary_of_the_method": "(§5)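 Initial screen in MHB using a fixed 8 μg mL−1 of adjuvant combined with each antibiotic under 2-fold dilution. Broth microdilution used about 5 × 10^5 CFU/mL at 37 °C for 18 h, with visible turbidity read and confirmed at 590 nm. Fold-potentiation = antibiotic MIC alone ÷ antibiotic MIC with adjuvant.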"}, "Acinetobacter baumannii [13]": {"system": "Acinetobacter baumannii", "assay": "Antibacterial activity against Acinetobacter baumannii AB031 assessed as reduction in bacterial growth after 18 hrs by microbroth dilution method", "assay_type": "functional", "summary_of_the_method": "as §1"}, "Escherichia coli [14]": {"system": "Escherichia coli", "assay": "Potentiation of fosfomycin-induced antibiotic activity against Escherichia coli ATCC 25922 assessed as MIC fold reduction at 8 ug/ml after 18 hrs by microbroth dilution method", "assay_type": "functional", "conditions": "dose 8 µg/ml", "summary_of_the_method": "as §3"}, "Escherichia coli [15]": {"system": "Escherichia coli", "assay": "Antibacterial activity against Escherichia coli 94393 assessed as reduction in bacterial growth after 18 hrs in presence of cefiderocol by microbroth dilution method", "assay_type": "functional", "summary_of_the_method": "as §4"}, "Acinetobacter baumannii [16]": {"system": "Acinetobacter baumannii", "assay": "Potentiation of rifampicin-induced antibiotic activity against Acinetobacter baumannii ATCC 17978 assessed as MIC fold reduction at 8 ug/ml after 18 hrs by microbroth dilution method", "assay_type": "functional", "conditions": "dose 8 µg/ml"}, "Pseudomonas aeruginosa [17]": {"system": "Pseudomonas aeruginosa", "assay": "Antibacterial activity against MDR clinical isolate Pseudomonas aeruginosa PA262 assessed as potentiation of cefiderocol antibacterial activity by measuring FIC index after 18 hrs by microbroth dilution method", "assay_type": "functional", "summary_of_the_method": "as §2"}, "Pseudomonas aeruginosa [18]": {"system": "Pseudomonas aeruginosa", "assay": "Antibacterial activity against MDR clinical isolate Pseudomonas aeruginosa PA88949 assessed as reduction in bacterial growth after 18 hrs in presence of cefiderocol by microbroth dilution method", "assay_type": "functional", "summary_of_the_method": "as §2"}, "Acinetobacter baumannii [19]": {"system": "Acinetobacter baumannii", "assay": "Potentiation of ceftazidime-induced antibiotic activity against Acinetobacter baumannii ATCC 17978 assessed as MIC fold reduction at 8 ug/ml after 18 hrs by microbroth dilution method", "assay_type": "functional", "conditions": "dose 8 µg/ml", "summary_of_the_method": "as §3"}, "Escherichia coli [20]": {"system": "Escherichia coli", "assay": "Potentiation of ceftolozane-induced antibiotic activity against Escherichia coli ATCC 25922 assessed as MIC fold reduction at 8 ug/ml after 18 hrs by microbroth dilution method", "assay_type": "functional", "conditions": "dose 8 µg/ml", "summary_of_the_method": "as §3"}, "Pseudomonas aeruginosa [21]": {"system": "Pseudomonas aeruginosa", "assay": "Potentiation of aztreonam-induced antibiotic activity against Pseudomonas aeruginosa PAO1 assessed as MIC fold reduction at 8 ug/ml after 18 hrs by microbroth dilution method", "assay_type": "functional", "conditions": "dose 8 µg/ml", "summary_of_the_method": "as §5"}, "Acinetobacter baumannii [22]": {"system": "Acinetobacter baumannii", "assay": "Potentiation of vancomycin-induced antibiotic activity against Acinetobacter baumannii ATCC 17978 assessed as MIC fold reduction at 8 ug/ml after 18 hrs by microbroth dilution method", "assay_type": "functional", "conditions": "dose 8 µg/ml"}, "Escherichia coli [23]": {"system": "Escherichia coli", "assay": "Potentiation of ciprofloxacin-induced antibiotic activity against Escherichia coli ATCC 25922 assessed as MIC fold reduction at 8 ug/ml after 18 hrs by microbroth dilution method", "assay_type": "functional", "conditions": "dose 8 µg/ml", "summary_of_the_method": "as §3"}, "Escherichia coli [24]": {"system": "Escherichia coli", "assay": "Potentiation of cefotaxime-induced antibiotic activity against Escherichia coli ATCC 25922 assessed as MIC fold reduction at 8 ug/ml after 18 hrs by microbroth dilution method", "assay_type": "functional", "conditions": "dose 8 µg/ml", "summary_of_the_method": "as §5"}}, "note": "The source made the active and inactive calls. The calls are words filed in the database; no cut-off is given here."}
{"compound": "NC[C@H]1O[C@H](O[C@H]2[C@H](OCCCCc3cn(-c4ccc(NC(=O)c5cc(Cl)ccc5O)cc4)nn3)[C@@H](O[C@H]3O[C@H](CO)[C@@H](O)[C@H](N)[C@H]3O)[C@H](N)C[C@@H]2N)[C@H](N)C[C@@H]1O", "values": [{"measurement": "MIC", "setting": "Enterobacter cloacae", "result": "> 128", "unit": "µg/mL"}, {"measurement": "FIC", "setting": "Klebsiella pneumoniae [1]", "result": 0.5}, {"measurement": "MIC", "setting": "Klebsiella pneumoniae [2]", "result": "> 128", "unit": "µg/mL"}, {"measurement": "fold change (FC)", "setting": "Escherichia coli [3]", "result": 4}, {"measurement": "MIC", "setting": "Acinetobacter baumannii [4]", "result": 8, "unit": "µg/mL"}, {"measurement": "MIC", "setting": "Escherichia coli [5]", "result": "> 128", "unit": "µg/mL"}, {"measurement": "MIC", "setting": "Acinetobacter baumannii [6]", "result": 16, "unit": "µg/mL"}, {"measurement": "fold change (FC)", "setting": "Escherichia coli [7]", "result": 4}, {"measurement": "MIC", "setting": "Klebsiella pneumoniae [8]", "result": 4, "unit": "µg/mL"}, {"measurement": "fold change (FC)", "setting": "Escherichia coli [9]", "result": 4}, {"measurement": "fold change (FC)", "setting": "Acinetobacter baumannii [10]", "result": 4}, {"measurement": "Activity", "setting": "Pseudomonas aeruginosa [11]", "result": "Active"}, {"measurement": "Activity", "setting": "Pseudomonas aeruginosa [12]", "result": "Active"}, {"measurement": "MIC", "setting": "Acinetobacter baumannii [13]", "result": "> 128", "unit": "µg/mL"}, {"measurement": "fold change (FC)", "setting": "Escherichia coli [14]", "result": 4}, {"measurement": "MIC", "setting": "Escherichia coli [15]", "result": 1, "unit": "µg/mL"}, {"measurement": "fold change (FC)", "setting": "Acinetobacter baumannii [16]", "result": 4}, {"measurement": "FIC", "setting": "Pseudomonas aeruginosa [17]", "result": 0.25}, {"measurement": "MIC", "setting": "Pseudomonas aeruginosa [18]", "result": 0.25, "unit": "µg/mL"}, {"measurement": "fold change (FC)", "setting": "Acinetobacter baumannii [19]", "result": 4}, {"measurement": "fold change (FC)", "setting": "Escherichia coli [20]", "result": 4}, {"measurement": "fold change (FC)", "setting": "Pseudomonas aeruginosa [21]", "result": 4}, {"measurement": "fold change (FC)", "setting": "Acinetobacter baumannii [22]", "result": 4}, {"measurement": "fold change (FC)", "setting": "Escherichia coli [23]", "result": 4}, {"measurement": "fold change (FC)", "setting": "Escherichia coli [24]", "result": 4}]}
